Compound activity (PubChem)
Rows were chosen to be rich in hits. Some 2.4% of all compounds tested hit in one or more screens of this group.
sPLA2-III inh: Inhibits HGIII-sPLA2 liposome hydrolysis, primary screen; Q9NZ20; QFRET BODIPY PC-A2 liposome hydrolysis, fluorescence; inhibition, % at 12.2 µM; actives 0.56% (n = 370,000);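 active = inhibition above mean plus 3 SD of compounds lying within the high and low control bounds, cut at about 19% in these data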
Target sequence (Q9NZ20 whole entry, looked up): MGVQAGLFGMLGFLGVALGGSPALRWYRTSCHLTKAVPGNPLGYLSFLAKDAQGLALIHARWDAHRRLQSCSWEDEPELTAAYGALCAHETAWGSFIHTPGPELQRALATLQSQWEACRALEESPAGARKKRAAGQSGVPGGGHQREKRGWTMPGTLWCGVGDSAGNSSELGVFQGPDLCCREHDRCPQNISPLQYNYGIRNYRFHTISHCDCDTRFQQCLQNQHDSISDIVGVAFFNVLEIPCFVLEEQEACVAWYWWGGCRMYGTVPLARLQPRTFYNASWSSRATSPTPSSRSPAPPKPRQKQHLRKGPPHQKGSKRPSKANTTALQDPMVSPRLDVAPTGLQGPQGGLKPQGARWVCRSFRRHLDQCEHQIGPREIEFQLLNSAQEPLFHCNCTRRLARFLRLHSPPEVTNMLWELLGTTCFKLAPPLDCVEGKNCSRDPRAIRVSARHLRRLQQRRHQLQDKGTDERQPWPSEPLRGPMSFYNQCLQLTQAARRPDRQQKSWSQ
VIM-2 inhibitor: inhibitors of Pseudomonas aeruginosa VIM-2 metallo-beta-lactamase. actives 0.89% (n = 290,000). inhibition, % at 5.6 µM. purified VIM-2, nitrocefin hydrolysis, epi-absorbance fluorescence;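 active = inhibition above the mean of all tested compounds plus 3 SD, cutoff set per screening run, cut at about 7.5% in these data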;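 note: red hydrolysis product quenches plate fluorescence so inhibitors raise well fluorescence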
IMP-1 inh: blocks Pseudomonas aeruginosa IMP-1 metallo-beta-lactamase. purified IMP-1, nitrocefin hydrolysis, epi-absorbance fluorescence. inhibition, % at 5.6 µM. actives 0.45% (n = 290,000);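 active = inhibition above the mean plus 3 SD of all compounds in the same screening run, cut at about 4.5% in these data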
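Material – recombinant IMP-1 enzyme, purified · Amount – IMP-1 0.2 nM before substrate addition · Medium – HEPES buffer pH 7.1 with ZnSO4 and Brij 35 · Timing – 25 °C, 15 min preincubation, 25 min reaction · Measured by – plate fluorescence quenching by hydrolysis product, ex 480/em 530 nm · Read-out – percent enzyme inhibition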
M18AAP inhibitor: PfM18AAP enzyme inhibition | inhibition, % at 7.35 µM | AID 1822 | actives 1.2% (n = 290,000) | recombinant PfM18AAP, H-Glu-NHMec fluorogenic cleavage;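 active = inhibition above the campaign mean inhibition over all tested compounds plus 3 SD, cut at about 28% in these data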
sPLA2 confirm: human GIII-sPLA2 inhibition, confirmation | shares compounds with sPLA2-III inh | recombinant hGIII-sPLA2, BODIPY PC-A2 QFRET fluorescence | inhibition, % at 12.2 µM | actives 34% (n = 2,000) | AID 743280;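 active = mean inhibition across triplicates above the hit cutoff set in the earlier primary screen, cut at about 19% in these data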
BODIPY interf: optically interferes with 535nm fluorescence in sPLA2 counter-screen | BODIPY FL product fluorescence interference, QFRET | inhibition, % at 12.2 µM | shares compounds with sPLA2-III inh | actives 8.5% (n = 2,000) | AID 743282;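 active = average inhibition above the solvent-only control mean plus 3 SD, cut at about 6% in these data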
535nm interf DR: interferes with 535nm fluorescence in dose response counter-screen. shares compounds with sPLA2-III inh. IC50, µM. 240 tested, under 10 active. AID 743455. BODIPY FL product fluorescence interference, cell-free;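 active = IC50 at or below 10 µM; inactive = IC50 above 10 µM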
Of the large screens only hits and unclear results are named; the others gave an inactive call (follow-up assays come after a bar, where shown).

COc1ccccc1N1CCN(S(=O)(=O)c2ccc3c(c2)CCC(=O)N3)CC1	none (no result: VIM-2 inhibitor, IMP-1 inh, M18AAP inhibitor)
O=S(=O)(CC1NCCc2ccccc21)NCc1ccccc1 (centres undefined)	none (no result: VIM-2 inhibitor, IMP-1 inh, M18AAP inhibitor)
Oc1c(CNc2ccccc2)cc(COCc2ccccc2)c2cccnc12	none (no result: VIM-2 inhibitor, IMP-1 inh, M18AAP inhibitor)
Cc1cc(NS(=O)(=O)c2ccc(NC(=O)Cc3ccc(Cl)c(Cl)c3)cc2)on1	none (no result: VIM-2 inhibitor, IMP-1 inh, M18AAP inhibitor)
O=C(CN1CCCCC1)n1c2ccccc2c2ccccc21	none
CCOC(=O)N1CCN(S(=O)(=O)c2ccc(F)c(C(=O)Nc3ccc(C(C)C)cc3)c2)CC1	sPLA2-III inh 20.3 | sPLA2 confirm inactive | BODIPY interf inactive
Clc1ccccc1-c1nn2c(Cn3cnc4ccccc43)nnc2s1	none
C[n+]1cc2c3c(ccc2c2ccc4cc5c(cc4c21)OCO5)OCO3	sPLA2-III inh 47.7 (no result: VIM-2 inhibitor, IMP-1 inh, M18AAP inhibitor) | sPLA2 confirm 45.7 | BODIPY interf inactive | 535nm interf DR inactive
c1ccc2[nH]c(SCc3cn4cccnc4n3)nc2c1	sPLA2-III inh 23.0 | sPLA2 confirm inactive | BODIPY interf inactive
CCC1CCCCN1C(=S)NCc1ccccc1 (centres undefined)	sPLA2-III inh 23.6 | sPLA2 confirm inactive | BODIPY interf inactive
CC(c1ccccc1)n1cc(C(=O)N2CCCN(Cc3ccccc3)CC2)nn1 (centres undefined)	none (no result: VIM-2 inhibitor, IMP-1 inh, M18AAP inhibitor)
c1ccc(-c2csc(-c3ccc(-c4csnn4)cc3)n2)cc1	sPLA2-III inh 21.2 | sPLA2 confirm inactive | BODIPY interf inactive
C[C@H](O)[C@@H]1CN2CCc3ccc(-c4ccc5c(c4)OCO5)cc3[C@@H]2C[C@@H]1N(C)C(=O)Nc1ccccc1	none (no result: VIM-2 inhibitor, IMP-1 inh, M18AAP inhibitor)
Cc1cccnc1NC(=S)Nc1ncccc1C	none
CCn1c(-c2cc3c(C(F)(F)F)nn(C)c3s2)n[nH]c1=S	sPLA2-III inh 20.1 | sPLA2 confirm 33.6 | BODIPY interf inactive | 535nm interf DR inactive
Oc1c(Br)cc(Br)cc1C=Nc1ccc2[nH]ncc2c1	none
CC1CCN(c2ccc(C(=O)O)cc2NS(=O)(=O)c2ccccc2)CC1	none (no result: VIM-2 inhibitor, IMP-1 inh, M18AAP inhibitor)
Cc1cccc(NC(=S)N2CCN(c3ccc(F)cc3)CC2)c1	sPLA2-III inh 25.9 | sPLA2 confirm inactive | BODIPY interf inactive
C=CCN1C(=O)c2ccc(C(=O)OCC(=O)Nc3ccccc3OC)cc2C1=O	sPLA2-III inh 19.5 (no result: VIM-2 inhibitor, IMP-1 inh, M18AAP inhibitor) | sPLA2 confirm inactive | BODIPY interf inactive
CC(=O)Nc1nc2ncccn2c1-c1ccc(F)c(F)c1	none (no result: VIM-2 inhibitor, IMP-1 inh, M18AAP inhibitor)
S=c1[nH]nc(-c2ccccc2)c2ccccc12	sPLA2-III inh 20.3 | sPLA2 confirm 25.1 | BODIPY interf inactive
O=C(CSCc1ccccc1Br)NNC(=S)NCc1ccco1	sPLA2-III inh 39.5, M18AAP inhibitor 29.1 | sPLA2 confirm 47.7 | BODIPY interf 8.8
COc1ccccc1Nc1nc(-c2sc(N)nc2C)cs1	none
CCOc1ccccc1N1CC(O)=C(c2nc3ccccc3s2)C1=N	none
Nc1c(C(=O)Nc2ccccc2F)sc2nc(-c3ccco3)ccc12	sPLA2-III inh 19.4 | sPLA2 confirm inactive | BODIPY interf inactive
COc1cc(C)ccc1C(=O)N1CCC(Oc2cccnc2)CC1	none (no result: VIM-2 inhibitor, IMP-1 inh, M18AAP inhibitor)
CC1CCN(c2c([N+](=O)[O-])c(=O)oc3ccccc23)CC1	sPLA2-III inh 20.8 | sPLA2 confirm inactive | BODIPY interf inactive
Cc1onc(-c2c(Cl)cccc2Cl)c1C(=O)N/N=C(\N)COc1ccc(Cl)cc1	sPLA2-III inh 27.9 | sPLA2 confirm 31.4 | BODIPY interf inactive | 535nm interf DR inactive
C=CCN(C(=O)[C@@H](CCCC)[C@@H](O)c1ccc(C(C)=O)cc1)c1ccccc1	none (no result: VIM-2 inhibitor, IMP-1 inh, M18AAP inhibitor)
COc1ccc(NC(=S)N(Cc2ccc(N(C)C)cc2)Cc2ccco2)cc1	sPLA2-III inh 21.7 | sPLA2 confirm inactive | BODIPY interf inactive
CCOc1ccc(C(=O)NC(=S)Nc2ncccc2C)cc1[N+](=O)[O-]	sPLA2-III inh 20.3 | sPLA2 confirm inactive | BODIPY interf inactive
O=C(O)c1cc(-c2ccc(/C=C3\NC(=O)N(c4ccccc4)C3=O)o2)ccc1Cl	none
O=S(=O)(c1cccc(S(=O)(=O)N2CCC(N3CCCCC3)CC2)c1)N1CCOCC1	none (no result: sPLA2-III inh)
CSc1nnc(-c2cc(C)on2)n1-c1ccccc1	sPLA2-III inh 20.1 | sPLA2 confirm inactive | BODIPY interf inactive
COC(=O)C1=C(C)N(Cc2cccc(C(F)(F)F)c2)C(=NCc2ccc3c(c2)OCO3)NC1c1ccc(F)cc1 (centres undefined)	none (no result: VIM-2 inhibitor, IMP-1 inh, M18AAP inhibitor)
COc1ccc(-c2cc(C(F)(F)F)n3nc(C(=O)N4CCCC4)cc3n2)cc1	none
COc1ccc(/C=N/NC(=S)NCc2ccccc2)cc1OC	sPLA2-III inh 24.5 | sPLA2 confirm inactive | BODIPY interf inactive
COC(=O)[C@]12C[C@H](CC(=O)N3CCOCC3)C(=O)N(Cc3ccc4c(c3)OCO4)C1=C[C@H](C(C)C)O[C@@H]2C1CC1	none (no result: VIM-2 inhibitor, IMP-1 inh, M18AAP inhibitor)
CCN1CCN(/C=N/c2nc(C)cs2)CC1	sPLA2-III inh 94.2 | sPLA2 confirm inactive | BODIPY interf inactive
O=C1c2cccc(NCCCNCCO)c2C(=O)c2cccc(NCCCNCCO)c21	sPLA2-III inh 26.8 (no result: VIM-2 inhibitor, IMP-1 inh, M18AAP inhibitor) | sPLA2 confirm 25.1 | BODIPY interf inactive
NS(=O)(=O)c1ccc(NC(=O)CSc2nc3ccccc3c(=O)n2-c2ccc(Br)cc2)cc1	none (no result: VIM-2 inhibitor, IMP-1 inh, M18AAP inhibitor)
O=C(CSc1nnc(-c2cccs2)o1)Nc1cccc2ccccc12	none (no result: VIM-2 inhibitor, IMP-1 inh, M18AAP inhibitor)
C(=C\c1ccccc1)/CSc1ccccn1	none
CCOc1ccccc1NC(=S)Nc1ncccc1C	sPLA2-III inh 22.8 | sPLA2 confirm inactive | BODIPY interf inactive
O=[N+]([O-])c1ccccc1C=NNC(=S)NN=Cc1ccccc1[N+](=O)[O-]	sPLA2-III inh 23.7 (no result: VIM-2 inhibitor, IMP-1 inh, M18AAP inhibitor) | sPLA2 confirm 48.6 | BODIPY interf 7.3
CCOc1nc(Nc2ccc([N+](=O)[O-])cc2)nc(NC(C)(C)C)n1	sPLA2-III inh 20.9 | sPLA2 confirm inactive | BODIPY interf inactive
CCSc1ncc(Cl)c(C(=O)Nc2ccccc2OC)n1	sPLA2-III inh 21.2 | sPLA2 confirm inactive | BODIPY interf inactive
CCN(CC)C(=O)c1ccc(Cc2cn(C)c3ccccc23)nc1	none (no result: VIM-2 inhibitor, IMP-1 inh, M18AAP inhibitor)
CCCCNC(=S)N/N=C/c1cccc(OCC)c1O	sPLA2-III inh 24.3 | sPLA2 confirm 28.1 | BODIPY interf inactive | 535nm interf DR inactive
COCCNc1oc(/C=C/c2ccccc2)nc1C#N	none
COc1ccc(-c2cc(C(F)(F)F)n3nc(C(=O)N4CCN(C(=O)c5ccco5)CC4)cc3n2)cc1	none
CCOc1cccc(/C=N/NC(=S)Nc2ccccc2[N+](=O)[O-])c1O	sPLA2-III inh 24.1 | sPLA2 confirm 51.6 | BODIPY interf 13.8
Cc1ccc(Cn2cccc2C2=NC(C)CO2)cc1 (centres undefined)	sPLA2-III inh 21.5 | sPLA2 confirm inactive | BODIPY interf inactive
OC(c1ccccc1)(c1ccccc1)C1CCN(CCCOc2cccc(F)c2)CC1	none (no result: VIM-2 inhibitor, IMP-1 inh, M18AAP inhibitor)
COc1ccc2cc3[n+](cc2c1O)CCc1cc2c(cc1-3)OCO2	none (no result: VIM-2 inhibitor, IMP-1 inh, M18AAP inhibitor)
COc1ccc(OC)c(S(=O)(=O)NCC(c2cccs2)N2CCc3ccccc3C2)c1 (centres undefined)	none (no result: VIM-2 inhibitor, IMP-1 inh, M18AAP inhibitor)
